Bioassay records: PubChem BioAssay, several laboratories
NR2E3 ag-1: inhibitors of NR2E3-RetCOR corepressor binding, primary screen, NR2E3 agonist project, biochemical, TR-FRET, GST-NR2E3, biotin-RetCOR; AID 2300, 2010; 1536-well; Photoreceptor-specific nuclear receptor (Homo sapiens), Q9Y5X4; hit rate 0.12% among 320,000; inhibition of corepressor binding, % at 4.78 µM;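 active means percent inhibition above the cutoff of mean plus 3 SD of all tested compounds, set per screening campaign, cut at about 20% in these data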
Target sequence (Q9Y5X4 whole entry, looked up): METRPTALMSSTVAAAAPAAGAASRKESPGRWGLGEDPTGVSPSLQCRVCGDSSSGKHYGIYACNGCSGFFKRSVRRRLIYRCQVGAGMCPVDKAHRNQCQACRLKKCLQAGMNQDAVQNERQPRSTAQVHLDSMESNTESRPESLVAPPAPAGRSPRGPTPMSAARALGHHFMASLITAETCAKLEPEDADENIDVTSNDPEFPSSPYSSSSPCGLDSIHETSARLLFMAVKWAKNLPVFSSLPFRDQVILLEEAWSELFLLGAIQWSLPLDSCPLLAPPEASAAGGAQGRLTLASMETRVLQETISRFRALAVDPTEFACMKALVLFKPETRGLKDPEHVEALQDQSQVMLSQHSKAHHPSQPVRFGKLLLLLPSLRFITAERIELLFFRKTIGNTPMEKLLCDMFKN
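System: GST-tagged NR2E3 plus biotinylated RetCOR corepressor; Amount: 1.35 nM GST-tagged NR2E3 final; Dosing: single nominal compound dose of 4.8 µM; Schedule: 5 h incubation at 4 °C; Technique: TR-FRET with europium anti-GST and streptavidin-D2, 340 nm excitation; Controls: biotin wells as high control, 0.6% DMSO wells as low control.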
NR1D1 modulator: modulators of Rev-erb alpha DNA binding, primary screen, biochemical, FITC-DNA, fluorescence polarization, uHTS | Nuclear receptor subfamily 1 group D member 1 (Homo sapiens), P20393 | Rev-erbα–FITC-DNA binding, 90 min | activity, % at 10 µM | hit rate 0.79% among 370,000 | AID 1259318, 2017;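 active means activity above about 14%, limit read from the data; passing the limit was not always enough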
PG9 Ab binder: binders of HIV-1 gp120 antibody PG9, primary screen, biochemical, TR-FRET; TR-FRET gp120-PG9 antibody binding; inhibition, % at 6.7 µM; hit rate 0.43% among 360,000; AID 624416, 2012; in the data active means inhibition above about 8.5%
NR2E3 ag-2: NR2E3 agonists in two-hybrid cells, primary screen, cell-based, luminescence, CHO-S, Gal4-NCOR/VP16-NR2E3; luciferase; AID 602229, 2012; hit rate 0.35% among 360,000; inhibition of corepressor binding, % at 3.98 µM; Photoreceptor-specific nuclear receptor (Homo sapiens), Q9Y5X4;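 active means inhibition above the mean of all tested compounds plus 3 SD, cut at about 70% in these data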;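 further: higher means lower luciferase signal from less NR2E3 corepressor binding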
PG9 bind confirm: binders of anti-gp120 antibody PG9, confirmation, biochemical, TR-FRET; hit rate 90% among 1,500; TR-FRET PG9 antibody binding; shares compounds with PG9 Ab binder; inhibition, % at 6.7 µM; AID 651571, 2012; in the data active means inhibition above about 9%
PGV04 Ab binding: binders of control antibody PGV04, counter-screen for PG9 antibody binder project, biochemical, TR-FRET, distinct HIV envelope site; shares compounds with PG9 Ab binder; TR-FRET PGV04 antibody-gp120 binding; inhibition, % at 6.7 µM; hit rate 95% among 1,500; AID 651604, 2012; in the data active means inhibition above about 9.5%
PG9 binder DR: small-molecule binders of antibody PG9, dose response, biochemical, TR-FRET, HIV-1 gp120 antibody. AID 651848, 2012. IC50, µM. TR-FRET PG9 antibody-gp120 binding inhibition. shares compounds with PG9 Ab binder. 95 tested, under 10 active; in the data active means IC50 below about 10 µM
PGV04 DR counter: binders of control antibody PGV04, dose response, counter-screen for PG9 antibody binder project, biochemical, TR-FRET, distinct HIV envelope site. shares compounds with PG9 Ab binder. TR-FRET binding to control antibody PGV04. IC50, µM. hit rate 20% among 95
PG126 binding DR: binders of control antibody PG126, dose response, counter-screen for PG9 antibody binder project, biochemical, TR-FRET, distinct HIV envelope site | hit rate 20% among 95 | shares compounds with PG9 Ab binder | IC50, µM | TR-FRET binding to antibody PG126, counterscreen
Numbers stand for hits; - = inactive; . = no result shown. Sampled rows, rich in hits. Any-hit rate of the full collection: about 1.4%. Unless noted, no stated cut-off is given here; in the data, active means IC50 below about 9 µM; inactive means the rest.

SMILES | NR2E3 ag-1 | NR1D1 modulator | PG9 Ab binder | NR2E3 ag-2 | PG9 bind confirm | PGV04 Ab binding | others
CCCCn1c(NC(=O)c2ccc(Br)o2)c(S(=O)(=O)c2ccccc2)c2nc3ccccc3nc21 | - | - | 13.5 | - | 17.7 | 24.1
COc1ccccc1C1/C(=C(\O)c2ccc3c(c2)OCCO3)C(=O)C(=O)N1Cc1cccnc1 (stereo unspecified) | - | - | 13.9 | - | 11.9 | 17.6
COc1ccc2cc1Oc1cc3c(cc1OC)CC[N+](C)(C)[C@H]3Cc1ccc(cc1)Oc1c(OC)c(OC)cc3c1[C@@H](C2)[N+](C)(C)CC3 | . | - | . | . | . | .
CCCCNc1c2c3c(cccc3n(C)c1=O)C(=O)c1ccccc1-2 | - | . | . | - | . | .
Cc1cccc(Cn2nnc3ccccc32)c1O | - | - | - | - | . | .
CCc1ccc2nc(NC(=O)Cn3cnc4ccccc4c3=O)sc2c1 | - | - | - | - | . | .
Nc1ccn(C2CCCCO2)c(=O)n1 (stereo unspecified) | . | - | 14 | - | - | -
O=C(Nc1ccccc1F)O[C@@H]1CC[C@@]23CCCN2C(=O)CCC[C@H]3C1 | . | - | . | . | . | .
CCCOc1ccc(C2C(C(=O)c3ccco3)=C(O)C(=O)N2CCCn2ccnc2)cc1 (stereo unspecified) | - | - | 19 | - | 24 | 28
COc1cccc(OCCSc2nc3ccccc3c(=O)[nH]2)c1 | - | - | 24 | - | 23 | 31
O=C(Cn1cnc2c(NCc3ccccc3)ncnc21)NCc1ccc2[nH]ccc2c1 | . | - | 33.3 | - | 15.7 | 28.9
O=C(Cn1cnc2ccccc2c1=O)Nc1nc2ccccc2s1 | - | - | 17.9 | - | 21.2 | 28.1
Cc1cccc(C(=O)OCc2cc3ccccc3[nH]c2=O)c1 | - | - | 12 | - | 13 | 18
C=CCNC(=O)c1cc(-c2ccc(Br)cc2)on1 | - | - | 9.4 | - | 25.3 | 28.1
O=C(Cn1c(=S)[nH]c2ccccc2c1=O)N1CCN(c2ccc(F)cc2)CC1 | - | - | 11 | - | 16 | 26
Cc1cccc(-c2nnc(NC(=O)c3ccc(N4C(=O)CCC4=O)cc3)s2)c1 | - | - | 17.5 | - | - | 11.8
O=C(CCc1ccccc1)N[C@H]1[C@@H](OC(=O)c2ccco2)CCC[C@]12C(=O)N(Cc1ccccc1)c1ccccc12 | . | - | . | . | . | .
Cc1cccc2cc(C#N)c(SCC(=O)NNC(=O)Cc3ccccc3)nc12 | - | - | 17.2 | - | 34.6 | 28.3
O=C(O)c1ccccc1C(=O)c1cccc2c(Br)cccc12 | . | - | 54 | - | 68 | 83
C=CCNC(=S)N/N=C(\C)c1ccc(OC)cc1 | - | - | - | - | . | .
CSc1nc2sc3c(c2c(=S)[nH]1)CC(C)(C)OC3 | . | - | 12.3 | - | 44.0 | 73.2
COCCCN1C(=O)[C@H](CC(=O)NCc2cccc(C(F)(F)F)c2)[C@]2(C(=O)OC)CCCCC=C12 | . | - | . | . | . | .
Nc1cc2sc(-c3ccc(C(=O)O)cc3)nc2cc1Cl | - | - | 8.6 | - | 12.1 | 20.0
CCOC(=O)C1(Cc2ccccc2)CCN(Cc2cccc(C#N)c2)CC1 | . | - | . | . | . | .
